The chains are these.
B1: tRNA (parent)
chain: GUUCCGUUGGCGUAAUGGUAACGCGUCUCCCUCCUAAGGAGAAGACUGCGGGUUCGAGUCCCGUACGGAACG

Fewer inactive variants are shown than the library holds.

Variants of B1 are the subject of this data set. Kind of data set: yeast fitness relative to wild type (ratio to wild type); higher = fitter; tRNA-Arg(CCU), competitive growth, 37 C, YPD. The method in brief: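 The tRNA-Arg(CCU) gene variants were made by chemical synthesis with a 3% per-site mutation rate at 69 sites and inserted at the native genomic locus of Saccharomyces cerevisiae. After pooling, the strains were competed in YPD at 37°C for 24 hours in six parallel replicates. Gene amplicons from the start population and each end population were read by 100-nucleotide paired-end sequencing, and Darwinian fitness relative to wild type was taken from genotype frequency changes. Genotypes needed ≥ 100 starting reads, and estimates < 0.5 were set to 0.5.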
For the variant U7C G41A A42C G50C A65U, the yeast fitness was at most 0.5. Turning to U7G U54C C66A, the yeast fitness was at most 0.5. In the case of U7G U26C, the yeast fitness turned out to be 0.88. For the variant U7G C27G A40U G58C, the yeast fitness is at most 0.5. With U7C G41A A42C G50C A69U, the yeast fitness was 0.556. For the variant U7G G10C C33U U53G C60A G68U A69C, the yeast fitness stood at 0.776. In the case of U7G A15C U16A C33G A37C C49A C61U, the yeast fitness worked out at 0.525. In the case of U8A A21C G56C, the yeast fitness was at most 0.5. For U8A C24U A40U A42C A45U, the yeast fitness amounted to 0.563. For the variant U8A A43G A45C C49G, the yeast fitness is 0.58. For U7G C27A A36C A42U U64G, the yeast fitness came to 0.528. Take U8A C11U U19C C46A C66U: the yeast fitness is 0.578. Take U7C U53A G56C G63A: the yeast fitness was at most 0.5.

On to U7C G39A, for which the yeast fitness was 0.913. The same measure for U8A C11U U47G G67A: at most 0.5.

For the variant U7G A57U, the yeast fitness is 0.599.

As for U8A C22U A69C A70C, the yeast fitness is 0.595. As to U7G A36G A45G C49U, the yeast fitness was 0.641. On to U8A C31U C60A C62G A70C, for which the yeast fitness is at most 0.5.

As to U7G C31U, the yeast fitness worked out at 0.98. Turning to U7G C31G A36C, the yeast fitness was at most 0.5.

Regarding U7G C34G A43U, the yeast fitness was 0.661. Take U7G A20G U32G A43C A45U: the yeast fitness is at most 0.5. In the case of U8A C24G G41C A65G, the yeast fitness was at most 0.5.

For U7C U28C G41A A42C G50C A70G, the yeast fitness was 0.572. For the variant U7G C27U A57C A70U, the yeast fitness is at most 0.5. The same measure for U7C G41A A42C G50C C62U: at most 0.5. On to U7G U26C A42U C46U, for which the yeast fitness came out at 0.581.

On to U7G A37U G50C, for which the yeast fitness was at most 0.5. With U8A C24U A40C A42C A45U, the yeast fitness is at most 0.5.

Take U8A A15U A37C G68A: the yeast fitness is at most 0.5. The value for U8A C24A was 0.624. Turning to U8A C24G, the yeast fitness is at most 0.5. As to U7C G68C A69U, the yeast fitness was 0.612. The value for U7G U59A was 0.754.

With U7C G51C A57U, the yeast fitness was at most 0.5.

Take U8A A57U: the yeast fitness was found to be 0.502. With U7C U16G U28A C49G A57C G67U, the yeast fitness was at most 0.5. The value for U7G C27U C33U C66U was at most 0.5. Consider U7G U16G C61U, for which the yeast fitness is at most 0.5. The same measure for U8A C24U U47C: 0.575.

As to U7G A21U C29A C55A A69U, the yeast fitness is at most 0.5. For U7G U47C, the yeast fitness came to 0.845. Take U7C U47C U54C C55G: the yeast fitness is at most 0.5. For U7G G58C C66U, the yeast fitness was determined as 0.645. U7G C33U A42C A43C C49U A69U: the yeast fitness is at most 0.5.

Regarding U7G G25C G58C, the yeast fitness amounted to 0.558. For U8A C27A A37U A57U, the yeast fitness is at most 0.5. The value for U8A C24A C30U C31U G48C was 0.58; that for U7G A14U U19A C22U C61A U64A A69U was 0.543. Consider U8A C11U A37U U64A, for which the yeast fitness worked out at 0.545. As to U8A A20U C34U A45C, the yeast fitness is 0.567. With U8A C31A, the yeast fitness amounted to 0.605. The same measure for U7C U26C C49U: at most 0.5; for U7G G48A A69C: 0.697. For the variant U7G A43G C46G G63A, the yeast fitness was at most 0.5. The value for U8A C24A U28C G56A was 0.556; that for U8A C24U A40U A42C A45U C49U was at most 0.5; that for U7G C30G G56A was 0.505. Turning to U7G G23C U54A A57C A70U, the yeast fitness was at most 0.5. In the case of U8A A20G C33A A57G, the yeast fitness was at most 0.5.

For U7G C29A A69G, the yeast fitness is at most 0.5.

On to U8A A20C C31A A57C C66A A69U, for which the yeast fitness is at most 0.5. The value for U7G A14G C22U G38A C55A G67A was at most 0.5; that for U8A A15U C29U was at most 0.5. The value for U7C U59C was 0.846. For the variant U8A C24U A40U A42C A45U C61U, the yeast fitness is at most 0.5. Regarding U7C U32G G56U, the yeast fitness is at most 0.5. Turning to U8A C30A A65G, the yeast fitness stood at 0.543.

U7C U19C U26C C34U G52A U59A G63C: the yeast fitness is at most 0.5.

As to U7G U19A C34U C66U, the yeast fitness amounted to 0.588.

As to U7C G38C C49A G56A C61G, the yeast fitness is at most 0.5. The same measure for U8A C22G C55G: 0.651.

Regarding U8A C11U U47G, the yeast fitness was at most 0.5. On to U7G G23C C30G A36U C61U A65U, for which the yeast fitness came out at 0.527.

For U8A C29U C34U C49A G67A, the yeast fitness was at most 0.5. The value for U8A A14C C31A G41C C49A G56A A70C was 0.533. The value for U7G C24A C27A was at most 0.5. The same measure for U7G A14U C30A: at most 0.5.

As to U7G A37U A70U, the yeast fitness is 0.542.

Regarding U8A C30A A37G C46U A57C, the yeast fitness came out at 0.579.

Turning to U7C G38C C49A, the yeast fitness is 0.618.

Turning to U7G G48A C62U, the yeast fitness is 0.628.

Consider U8A C30G U59A, for which the yeast fitness is at most 0.5.

Take U7G C34A C46G A65C: the yeast fitness stood at 0.746. The value for U7C G41A A42C G50C G52A A70G was at most 0.5; that for U7G C22A U64C A70C was at most 0.5. The same measure for U7G C33G G48C U64C: 0.531; for U8A C11A A14G C24A C29A C34U C61G A65C: at most 0.5. With U7G A15U A45C C46U G56A G67C, the yeast fitness is at most 0.5.

Turning to U7G A37C, the yeast fitness stood at 0.757.

As to U7G A37U, the yeast fitness came to 0.72. On to U7G A37G, for which the yeast fitness was 0.633. In the case of U7C U19A C62A G67C, the yeast fitness is at most 0.5.

For the variant U7C U32A, the yeast fitness is 0.761. On to U7C G41A A42C G50C G67U, for which the yeast fitness was at most 0.5. On to U7C U16C A21U C22A C49U G50C A69U, for which the yeast fitness was at most 0.5.

U7G C27U C33U A57U: the yeast fitness was at most 0.5. Regarding U8A A43C G44C, the yeast fitness is at most 0.5.

With U8A A20C C62A, the yeast fitness was at most 0.5.

As for U8A A69C, the yeast fitness was 0.915. For U8A A69G, the yeast fitness worked out at 0.604.

Turning to U8A A69U, the yeast fitness is 0.719.

In the case of U7G A45C G51C U53C, the yeast fitness was at most 0.5. The same measure for U7C U16A G41C: 0.613. U7G C46U C60A G67A: the yeast fitness is at most 0.5. Turning to U8A A70U, the yeast fitness was found to be 0.813.

For U7C U28A A37G C46U U47C, the yeast fitness was at most 0.5. The same measure for U7G C24G A65U C66U: at most 0.5; for U8A A40C C46U: at most 0.5; for U7G C11G C34U G41A C49U: at most 0.5. U7G G44C: the yeast fitness was determined as 0.666.

Consider U7G A14U U26A C61A, for which the yeast fitness is at most 0.5. For U8A C24G A43G C49U, the yeast fitness is at most 0.5. The same measure for U7C U28A C31U C55G C66U: at most 0.5; for U7G G68C: 0.895. Regarding U7G C34G A36C C62G G68C, the yeast fitness was at most 0.5. U7G C46U: the yeast fitness is 0.987. Consider U7G C22U G51C G58A, for which the yeast fitness was at most 0.5. The same measure for U7G G10C G58A: at most 0.5. On to U8A A15U C27G A36G A70C, for which the yeast fitness is at most 0.5. On to U8A A21C C29A G39A U54G G58C, for which the yeast fitness was at most 0.5. For the variant U7C G48C G67C, the yeast fitness was at most 0.5. With U8A A15C A20C U28C, the yeast fitness was at most 0.5. For the variant U8A C11U A15G G63C, the yeast fitness is at most 0.5. For U8A C29G A70G, the yeast fitness was at most 0.5.

On to U7C U19G C61G C62U, for which the yeast fitness is 0.514. As for U7G A42C G44C A65C, the yeast fitness is 1.08.

On to U7G C29U, for which the yeast fitness worked out at 0.775. As to U7G G18A G48A, the yeast fitness is at most 0.5. Consider U7G G48A, for which the yeast fitness worked out at 0.847.

As to U7G G12A U13A, the yeast fitness came to 0.565. For the variant U7G A14G U35G A43G U59A, the yeast fitness was found to be 0.669. Regarding U8A C24A U64A, the yeast fitness is at most 0.5. U7C U35C A37C: the yeast fitness was 0.732. Turning to U7C U13A C24U G51A U59A A65C, the yeast fitness worked out at 0.642. For U8A C22U G56A U59A, the yeast fitness is at most 0.5. The value for U7G A40C G67C was at most 0.5; that for U7C U64C was 0.88.

For U7G G12A, the yeast fitness came out at 0.816. For U8A A15C G18C C49U, the yeast fitness was 0.603.

On to U7G A70G, for which the yeast fitness was 0.993.

Regarding U7G C61U G68A, the yeast fitness was 0.533. With U7G A14C C30G C66U, the yeast fitness was at most 0.5. For U7G A21U C29A C55A, the yeast fitness is 0.604.

As for U7C U26C, the yeast fitness amounted to 0.866. Regarding U8A A15C A21G C27U C46U, the yeast fitness was at most 0.5. For the variant U8A A65C A70U, the yeast fitness worked out at 0.525. The value for U7G U19A C30G C33U C61G was at most 0.5. Regarding U7C G48C C62U, the yeast fitness amounted to 0.548. As to U8A C29U C31A G38A, the yeast fitness was at most 0.5. For U7G G67C, the yeast fitness came to 0.856. Take U7G C30A A65C: the yeast fitness was found to be 1.06. For U8A C27G G39A C46U G67A, the yeast fitness is at most 0.5. As to U8A C29G A40G G63A, the yeast fitness is at most 0.5.

As to U7G C11U G58A, the yeast fitness was determined as 0.589.

As for U7G G63A G67C, the yeast fitness was at most 0.5. U8A A40C C46U G52A: the yeast fitness is at most 0.5. In the case of U7G A20U, the yeast fitness is 0.742.

Turning to U8A C33U G67A, the yeast fitness is at most 0.5. Consider U8A A20G U26C A40C, for which the yeast fitness is 0.617. As to U7C G67A, the yeast fitness amounted to 0.863. The value for U7C G67U was 0.847; that for U7G G25A C49G was 0.542.

With U7G G12C G23C C29G C60A, the yeast fitness is at most 0.5. As for U7G A20C G41A G50A C60U C66G, the yeast fitness was at most 0.5. As for U7C G48A A69C, the yeast fitness turned out to be 0.695.
